Measurements as given in ChEMBL document CHEMBL2396536, “Curcuminoids block TGF-β signaling in human breast cancer cells and limit osteolysis in a murine model of breast cancer bone metastasis” (J Nat Prod, 2013).
Activity calls are given as the source filed them. The rule behind the calls is not given here.

These molecules were tested on MDA-MB-231 (assay: Cytotoxicity against human MDA-MB-231 cells assessed as cell viability by MTT assay). Conditions: not given.
Format: cell-based
In short: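 MDA-MB-231 plated at 5 × 10^4 cells/cm2 and held overnight in DMEM with 10% FBS at 37°C and 5% CO2. Pre-incubated 4 h with compound in 2% FBS DMEM, then medium refreshed with TGF-β1 (5 ng/mL) for 24 h. Cell number read by MTT reduction.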
COc1cc(/C=C/C(O)=C/C(=O)/C=C/c2ccc(O)cc2)ccc1O [DEMETHOXYCURCUMIN] gave an MTC of 82 µM.

What follows are molecules tested on MDA-MB-231 (assay: Inhibition of osteolytic bone metastases in human MDA-MB-231 cells xenografted in athymic nude mouse left cardiac ventricle assessed as reduction in lytic bone lesion area at 25 to 50 mg/kg, ip administered every other day for 3 weeks measured on day 21 relative to control). Conditions: dose mg/kg 25-50; route intraperitoneal.
Format: functional, Heart left ventricle
In short: (§1)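 Four-week female athymic nude mice inoculated with 1 × 10^5 MDA-MB-231 cells in 0.1 mL PBS into the left cardiac ventricle. Dosed ip at 25 or 50 mg/kg or vehicle every other day from day 1 for 21 days, n = 11/group. Lytic lesion area quantified on radiographs on days 12, 16 and 21. Two-way ANOVA with Bonferroni.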
COc1cc(/C=C/C(O)=C/C(=O)/C=C/c2ccc(O)cc2)ccc1O [DEMETHOXYCURCUMIN] was tested, and the “inhibition (INH)” value was 57%.

The molecules below were run on Mus musculus (assay: Effect on orthotopic tumor mass in human MDA-MB-231 cells xenografted athymic nude mouse mammary fat pad at 25 to 50 mg/kg, ip administered every other day for 3 weeks). Conditions: not given.
With COc1cc(/C=C/C(O)=C/C(=O)/C=C/c2ccc(O)cc2)ccc1O [DEMETHOXYCURCUMIN] the Activity was “inactive”.

Each molecule was assayed on Mus musculus (assay: Toxicity in human MDA-MB-231 cells xenografted athymic nude mouse left cardiac ventricle assessed as effect on alanine aminotransferase at 25 mg/kg, ip administered every other day for 3 weeks (reference value: 7.04 +/- 2.2 U/L)). Conditions: in vivo, 504 h.
Format: organism-based, Heart
Set-up: dose 25 mg/kg, route intraperitoneal
For COc1cc(/C=C/C(O)=C/C(=O)/C=C/c2ccc(O)cc2)ccc1O [DEMETHOXYCURCUMIN], the Activity was 7.13 U/L.

These molecules were tested against Mothers against decapentaplegic homolog 2 (Homo sapiens) (UniProt Q15796) (assay: Inhibition of TGF-beta-induced Smad2 phosphorylation in human MDA-MB-231 cells treated 12 hrs before TGF-beta challenge measured after 1 hr by Western blotting). Conditions: not given.
Sequence of Mothers against decapentaplegic homolog 2 (Homo sapiens) (Q15796 whole entry): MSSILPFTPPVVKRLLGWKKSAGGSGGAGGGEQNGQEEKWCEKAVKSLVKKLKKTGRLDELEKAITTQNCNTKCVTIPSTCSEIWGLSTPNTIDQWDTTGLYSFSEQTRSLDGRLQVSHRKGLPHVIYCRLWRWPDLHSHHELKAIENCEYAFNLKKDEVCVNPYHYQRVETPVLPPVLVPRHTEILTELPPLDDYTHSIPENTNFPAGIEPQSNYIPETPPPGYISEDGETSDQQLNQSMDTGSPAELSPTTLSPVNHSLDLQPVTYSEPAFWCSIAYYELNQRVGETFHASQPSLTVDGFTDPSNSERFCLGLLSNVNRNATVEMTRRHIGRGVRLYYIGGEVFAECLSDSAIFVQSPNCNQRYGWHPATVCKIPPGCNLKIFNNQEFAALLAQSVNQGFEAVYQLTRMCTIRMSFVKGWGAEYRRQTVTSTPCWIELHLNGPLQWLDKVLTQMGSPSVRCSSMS
Format: cell-based
In short: (§2)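 Subconfluent MDA-MB-231 pre-treated 12 h with compound (80 μM), then TGF-β (5 ng/mL) for 1 h. RIPA whole-cell lysates (18 μg) run on SDS-PAGE and transferred to PVDF. Probed with rabbit anti-phospho-Smad2, phospho-Smad3, phospho-p38 or Ets-1 (1:1000, overnight, 4 °C). β-actin used as loading control. Chemiluminescent detection; three independent experiments.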
In the case of COc1cc(/C=C/C(O)=C/C(=O)/C=C/c2ccc(O)cc2)ccc1O [DEMETHOXYCURCUMIN], the inhibition is reported as “Active”.

These molecules were tested on Mus musculus (assay: Toxicity in human MDA-MB-231 cells xenografted athymic nude mouse left cardiac ventricle assessed as effect on liver weight at 50 mg/kg, ip administered every other day for 3 weeks (reference value: 1 +/- 0.10 gram)). Conditions: in vivo, 504 h.
Format: organism-based, Heart
Set-up: dose 50 mg/kg, route intraperitoneal
In the case of COc1cc(/C=C/C(O)=C/C(=O)/C=C/c2ccc(O)cc2)ccc1O [DEMETHOXYCURCUMIN], the Activity is reported as 1.1 g.

The molecules below were run on MDA-MB-231 (assay: Inhibition of osteolytic bone metastases in human MDA-MB-231 cells xenografted in athymic nude mouse left cardiac ventricle assessed as reduction of bone-tumor interface at 25 mg/kg, ip administered every other day for 3 weeks). Conditions: MDA-MB-231, Heart left ventricle, 504 h, route intraperitoneal.
Format: functional
In short: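 Intracardiac MDA-MB-231 model in nude mice, dosed ip every other day for 21 days. Mid-sagittal tibia and femur sections TRAP-stained. TRAP+ multinucleated (>3 nuclei) cells counted at 40x along the tumor-bone interface. Expressed as osteoclasts per mm of interface.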
COc1cc(/C=C/C(O)=C/C(=O)/C=C/c2ccc(O)cc2)ccc1O [DEMETHOXYCURCUMIN] showed an inhibition in vivo at 25 mg/kg of 53%.

The molecules below were run on MDA-MB-231 (assay: Inhibition of osteolytic bone metastases in human MDA-MB-231 cells xenografted in athymic nude mouse left cardiac ventricle assessed as reduction of bone lysis at 25 to 50 mg/kg, ip administered every other day for 3 weeks measured on day 21). Conditions: dose mg/kg 25-50; route intraperitoneal.
Format: functional, Heart left ventricle
In short: as §1
COc1cc(/C=C/C(O)=C/C(=O)/C=C/c2ccc(O)cc2)ccc1O [DEMETHOXYCURCUMIN] was tested, and the “inhibition (INH)” value was greater than 50%.

These molecules were tested on Mus musculus (assay: Toxicity in human MDA-MB-231 cells xenografted athymic nude mouse left cardiac ventricle assessed as effect on white blood cells at 25 mg/kg, ip administered every other day for 3 weeks (reference value: 5.84 +/- 1.3 K/uL)). Conditions: in vivo, 504 h.
With COc1cc(/C=C/C(O)=C/C(=O)/C=C/c2ccc(O)cc2)ccc1O [DEMETHOXYCURCUMIN] the Activity was 4.69 K/uL.

What follows are molecules tested on MDA-MB-231 (assay: Inhibition of TGF-beta-induced PTHrP secretion in human MDA-MB-231 cells treated 4 hrs before TGF-beta challenge measured after 24 hrs by radioimmunoassay). Conditions: not given.
Format: functional, cell-based
In short: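 MDA-MB-231 plated at 5 × 10^4 cells/cm2 and held overnight in DMEM with 10% FBS. Pre-treated 4 h with compound (0.1–100 μM in methods; 0.1–300 μM in legend) in 2% FBS, then recombinant human TGF-β1 (5 ng/mL) or medium alone for 24 h. PTHrP measured in conditioned media by radioimmunoassay, n = 4 wells/group. IC50 from four-parameter logistic fit.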
With COc1cc(/C=C/C(O)=C/C(=O)/C=C/c2ccc(O)cc2)ccc1O [DEMETHOXYCURCUMIN] the IC50 was 24 µM and the inhibition was “Dose-dependent effect”.

Same assay, conditions: read-out: MEC
In the case of COc1cc(/C=C/C(O)=C/C(=O)/C=C/c2ccc(O)cc2)ccc1O [DEMETHOXYCURCUMIN], the minimal effective concentration is reported as 13 µM.

These molecules were tested on Mus musculus (assay: Toxicity in human MDA-MB-231 cells xenografted athymic nude mouse left cardiac ventricle assessed as effect on hematocrit at 25 mg/kg, ip administered every other day for 3 weeks (reference value: 30.2 +/- 1.5%)). Conditions: in vivo, 504 h.
Format: organism-based, Heart
Set-up: dose 25 mg/kg, route intraperitoneal
COc1cc(/C=C/C(O)=C/C(=O)/C=C/c2ccc(O)cc2)ccc1O [DEMETHOXYCURCUMIN] showed an Activity of 30.6%.

Each molecule was assayed on MDA-MB-231 (assay: Inhibition of osteolytic bone metastases in human MDA-MB-231 cells xenografted in athymic nude mouse left cardiac ventricle assessed as improvement in host survival at 25 to 50 mg/kg, ip administered every other day for 3 weeks measured on day 16 relative to vehicle-treated control). Conditions: Heart left ventricle.
Format: functional, organism-based
In short: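 Intracardiac MDA-MB-231 nude mice (n = 11/group) dosed ip every other day for 3 weeks. Survival shown by Kaplan–Meier and analyzed by logrank test with post-hoc logrank test for trend.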
In the case of COc1cc(/C=C/C(O)=C/C(=O)/C=C/c2ccc(O)cc2)ccc1O [DEMETHOXYCURCUMIN], the Activity is reported as “Active”.

These molecules were tested on Mus musculus (assay: Toxicity in human MDA-MB-231 cells xenografted athymic nude mouse left cardiac ventricle assessed as effect on platelets at 25 mg/kg, ip administered every other day for 3 weeks (reference value: 513 +/- 54 K/uL)). Conditions: in vivo, 504 h.
Format: organism-based, Heart
Set-up: dose 25 mg/kg, route intraperitoneal
In the case of COc1cc(/C=C/C(O)=C/C(=O)/C=C/c2ccc(O)cc2)ccc1O [DEMETHOXYCURCUMIN], the Activity is reported as 485 K/uL.

These molecules were tested against MAP kinase p38 (Homo sapiens) (UniProt O15264+Q15759+Q16539+P53778) (assay: Inhibition of TGF-beta-induced p38 phosphorylation in human MDA-MB-231 cells treated 12 hrs before TGF-beta challenge measured after 1 hr by Western blotting). Conditions: not given.
Format: cell-based
In short: as §2
With COc1cc(/C=C/C(O)=C/C(=O)/C=C/c2ccc(O)cc2)ccc1O [DEMETHOXYCURCUMIN] the inhibition was “inactive”.
